Reference: ChEMBL document CHEMBL1137220, “2-(2-(dimethylaminomethyl)phenoxy)-5-iodophenylamine: an improved serotonin transporter imaging agent” (J Med Chem, 2004)
pKi: −log10 of the molar value.

Assays:
[1] = molecular target: Sodium-dependent dopamine transporter (Homo sapiens, UniProt Q01959); assay: Binding affinity for dopamine transporter expressed in […] cells; type: cell-based
Procedure, shortened: (§1)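 Membranes from confluent pig kidney LLC-PK₁ cells stably expressing the respective transporter, homogenized and pelleted, 30–40 μg protein. Incubated with 0.4 nM [¹²⁵I]IPT or [¹²⁵I]IDAM and 8–10 competitor concentrations (10⁻¹⁰ to 10⁻⁵ M) in 50 mM Tris-HCl pH 7.4, 120 mM NaCl, 0.1% BSA, 1 h at room temperature. Nonspecific binding was defined with 10 μM CFT for IPT and 1 μM IDAM for IDAM. Filtration, gamma counting, nonlinear regression for Ki.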

[2] = molecular target: Sodium-dependent serotonin transporter (Homo sapiens, UniProt P31645); assay: Binding affinity for serotonin transporter expressed in […] cells; type: cell-based; procedure, shortened: as §1
Chain of Sodium-dependent serotonin transporter (P31645 whole entry): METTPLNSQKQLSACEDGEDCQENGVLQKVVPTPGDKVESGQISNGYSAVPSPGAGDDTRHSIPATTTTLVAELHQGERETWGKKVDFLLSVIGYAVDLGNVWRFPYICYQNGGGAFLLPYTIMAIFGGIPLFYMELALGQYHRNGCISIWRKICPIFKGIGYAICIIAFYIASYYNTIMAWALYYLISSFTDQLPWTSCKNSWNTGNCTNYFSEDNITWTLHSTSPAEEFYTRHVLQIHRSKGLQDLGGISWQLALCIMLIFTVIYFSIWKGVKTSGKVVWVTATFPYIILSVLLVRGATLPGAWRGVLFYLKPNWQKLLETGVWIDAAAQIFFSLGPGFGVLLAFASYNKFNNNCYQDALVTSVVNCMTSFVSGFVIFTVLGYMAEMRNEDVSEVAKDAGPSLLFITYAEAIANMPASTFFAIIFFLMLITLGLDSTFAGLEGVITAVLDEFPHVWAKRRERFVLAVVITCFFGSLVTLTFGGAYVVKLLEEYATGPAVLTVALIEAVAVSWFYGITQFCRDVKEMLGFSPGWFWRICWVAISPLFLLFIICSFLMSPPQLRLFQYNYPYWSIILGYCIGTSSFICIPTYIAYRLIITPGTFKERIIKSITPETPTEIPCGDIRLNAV

Chain of Sodium-dependent dopamine transporter (Q01959 whole entry): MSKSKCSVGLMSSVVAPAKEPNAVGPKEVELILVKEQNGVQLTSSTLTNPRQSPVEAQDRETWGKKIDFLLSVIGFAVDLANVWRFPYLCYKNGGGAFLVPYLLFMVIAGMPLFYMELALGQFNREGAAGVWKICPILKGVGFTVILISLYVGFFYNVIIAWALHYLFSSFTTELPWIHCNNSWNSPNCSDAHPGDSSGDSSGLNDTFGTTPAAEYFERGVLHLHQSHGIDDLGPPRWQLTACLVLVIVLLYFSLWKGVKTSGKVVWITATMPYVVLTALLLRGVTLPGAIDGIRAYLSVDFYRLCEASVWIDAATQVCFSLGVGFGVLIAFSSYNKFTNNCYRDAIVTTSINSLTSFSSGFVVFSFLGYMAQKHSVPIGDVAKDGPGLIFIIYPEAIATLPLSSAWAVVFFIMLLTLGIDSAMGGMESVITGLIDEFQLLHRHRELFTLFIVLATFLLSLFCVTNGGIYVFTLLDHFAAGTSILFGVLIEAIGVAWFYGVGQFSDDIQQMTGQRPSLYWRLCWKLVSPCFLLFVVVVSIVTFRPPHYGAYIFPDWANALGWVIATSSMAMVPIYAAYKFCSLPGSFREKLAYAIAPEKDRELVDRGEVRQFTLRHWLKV

Q: How did the pKi [1] turn out when `CN(C)Cc1ccccc1Sc1ccc(I)cc1CO` was run?
A: < 6.00

Q: What about the pKi [2] of the same compound?
A: 10.05

Q: Which results are given for `CN(C)Cc1ccccc1Oc1ccc(I)cc1CO`?
A: pKi [1]: < 6.00; pKi [2]: 9.92

Q: `CN(C)Cc1ccccc1Cc1ccc(I)cc1N` was tested. Which pKi [1] did it give?
A: < 6.00

Q: What about the pKi [2] of the same compound?
A: 7.31

Q: What does the source list for `CN(C)Cc1ccccc1Sc1ccc(I)cc1N`?
A: pKi [1]: 6.08; pKi [2]: 11.00

Q: `CN(C)Cc1ccccc1Sc1ccc(C#N)cc1N` [DASB] was tested. Which pKi [1] did it give?
A: < 6.00
